Test results from ChEMBL document CHEMBL1156208, “Novel DNA-peptide interaction networks” (Bioorg Med Chem, 2010).
The source made the active and inactive calls. The rule behind the calls is not given here. Starred links: 1 amine or outer side, 2 acyl side, 3 side chain; linkers in the order of their positions; H or OH if unused. Non-standard residues stand in square brackets, D forms with d. Residues, ends and D or L forms follow the SMILES beside them. X1 = Cn1cc(N[*:1])cc1C(=O)[*:2]

What was measured:
Format in all cases: nucleic-acid assay
[1] = test system: Nucleic Acid; experiment: Binding affinity to 5^-GGAGAAAATACC-3^ sequence of [32P] labeled DNA at 2 uM after 120 mins by DNase1 foot printing
In short: (§1)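 5'-32P-labeled PCR duplexes (158-mer upper strand, 135-mer lower strand) were equilibrated with varying peptide concentrations in 5 mM sodium cacodylate, pH 6.5, at room temperature for 120 min. DNase I (final 0.009 unit/mL, limited to <30% digestion) was added for 10 min at 37 °C. Products were resolved on denaturing 8% polyacrylamide/8 M urea gels and band volumes integrated to give fractional saturation. Apparent K was taken as the peptide concentration at 50% saturation. Hill coefficient came from the slope of a least-squares Hill plot using at least six points.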

[2] = test system: Nucleic Acid; experiment: Binding affinity to 5^-TTTC-3^ sequence of [32P] labeled DNA at 2 uM after 120 mins by DNase1 foot printing; in short: as §1
[3] = test system: Nucleic Acid; experiment: Binding affinity to 13-mer DNA duplex U4A-L4T assessed as conformational change after 60 mins by circular dichroism
In short: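 CD spectra were recorded at 37 °C after 60 min incubation. Difference spectra were obtained by subtracting the duplex-alone and peptide-alone contributions.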

[4] = test system: Nucleic Acid; experiment: Binding affinity to 5^-TTTTCTCC-3^ sequence of [32P] labeled DNA at 2 uM after 120 mins by DNase1 foot printing; in short: as §1
[5] = test system: Nucleic Acid; experiment: Binding affinity to 5^-TTTTCTC-3^ sequence of [32P] labeled DNA at 2 uM after 120 mins by DNase1 foot printing; in short: as §1
[6] = test system: Nucleic Acid; experiment: Binding affinity to 5^-GAGAAAATACC-3^ sequence of [32P] labeled DNA at 2 uM after 120 mins by DNase1 foot printing; in short: as §1
[7] = test system: Nucleic Acid; experiment: Binding affinity to 5^-TTTCACA-3^ sequence of [32P] labeled DNA at 2 uM after 120 mins by DNase1 foot printing; in short: as §1
[8] = test system: Nucleic Acid; experiment: Binding affinity to 5^-ATTTTCTCC-3^ sequence of [32P] labeled DNA at 2 uM after 120 mins by DNase1 foot printing; in short: as §1

Row | Ka [1] [M⁻¹] | Ka [2] [M⁻¹] | Activity [3] | Ka [4] [M⁻¹] | Ka [5] [M⁻¹] | Ka [6] [M⁻¹] | Ka [7] [M⁻¹] | Ka [8] [M⁻¹] | Structure (SMILES)
1 | 4.7e+06 | 1.4e+06 | Active | 3.6e+06 | – | – | – | – | Cn1cc(NC(=O)c2cc(NC(=O)C(CCCCN)NC(=O)[C@H](CCCNC(=N)N)NC(=O)[C@@H]3C[C@@H](O)CN3C(=O)[C@@H](N)Cc3cnc[nH]3)cn2C)cc1C(=O)Nc1cc(C(=O)Nc2cc(C(=O)N[C@@H](CCCCN)C(=O)N[C@@H](CCCNC(=N)N)C(N)=O)n(C)c2)n(C)c1 (single isomer, unassigned)
2 | – | – | Dose-dependent effect | – | 3.4e+06 | 2.7e+06 | – | – | Cn1cc(NC(=O)c2cc(NC(=O)[C@H](CCCCN)NC(=O)[C@H](CCCNC(=N)N)NC(=O)[C@@H]3CCCN3C(=O)[C@@H](N)Cc3cnc[nH]3)cn2C)cc1C(=O)Nc1cc(C(=O)Nc2cc(C(=O)N[C@@H](CCCCN)C(=O)N[C@@H](CCCNC(=N)N)C(N)=O)n(C)c2)n(C)c1 (H-HPRK[X1][X1][X1][X1]KR-NH2)
3 | – | – | Active | – | – | – | 8.4e+06 | 9.7e+06 | Cn1cc(NC(=O)c2cc(NC(=O)[C@H](CCCCN)NC(=O)[C@H](CCCNC(=N)N)NC(=O)[C@@H]3CCCN3C(=O)[C@@H](N)Cc3cnc[nH]3)cn2C)cc1C(=O)Nc1cc(C(=O)Nc2cc(C(=O)N[C@@H](CCCNC(=N)N)C(N)=O)n(C)c2)n(C)c1
